Assay results pooled from the literature.
Protocols differ between the studies behind these lines. ≈ marks a conversion by molar mass, not a printed value.
Read-out: cell growth or viability

COc1ccc2/c(=N/c3ccccc3NC(=O)[C@@H](N)CO)cc(-c3ccc4c(c3)OCCO4)oc2c1 — inhibition (MDA-MB-468; CCK-8; 1 µM): 15.1%
O=C(NC1CC1)c1ccc(-c2nc3ccc4[nH]ncc4c3c3c2CCCC3)cc1 — GI50 (MV4-11; resazurin; 72 h): 481 nM
CCN(Cc1cccc(Cl)c1)c1ccc(CO)c(Cl)c1 — inhibition (RBE; ATP luminescence; 46 µM; 72 h): 59%
Cc1n[nH]c2ccc3nc(-c4ccc(C(=O)N(C)CCN(C)C)cn4)c4c(c3c12)CCCCC4 — GI50 (MV4-11; resazurin; 72 h): 713 nM
CC(=O)ON=C1C=CC(=C(C#N)c2ccccc2)C=C1 — IC50 (human Fibroblast; MTT; 72 h): 19.6 µg/mL (≈ 74 µM)
NCCC(=O)Nc1ccccc1/N=c1\cc(-c2ccc3nc(N)oc3c2)oc2ccccc12 — inhibition (MDA-MB-468; CCK-8; 1 µM): 47.2%
O=C(CCCCCCSc1ccc2ccccc2c1)NO — viability (HBL1; ATP luminescence; 0.1 µM; 5 days): 112%
NC(=O)C1CCCN1C(=O)Nc1ccccc1/N=c1\cc(-c2ccc3c(c2)OCCO3)oc2cc(F)ccc12 (stereo not drawn) — inhibition (MDA-MB-468; CCK-8; 1 µM): 3.25%
O=C(CCCCCCC(=O)Nc1ccccc1)NO — viability (HBL1; ATP luminescence; 0.5 µM; 5 days): 49.7%
Nc1ccccc1/N=c1\cc(-c2ccc3c(c2)OCO3)oc2ccccc12 — inhibition (MDA-MB-468; CCK-8; 1 µM): 5.28%
O=C(/C=C/c1cccc(C(=O)NO)c1)NO — viability (HBL1; ATP luminescence; 0.5 µM; 5 days): 89.6%
Cc1n[nH]c2ccc3nc(-c4ccc(C(=O)NCCN(C)C)cc4)c4c(c3c12)CCCCC4 — GI50 (MV4-11; resazurin; 72 h): 98 nM
O=C(Nc1cccc(Br)c1)c1cccc(S(=O)(=O)N2CCCCCC2)c1 — viability (HBL1; ATP luminescence; 0.5 µM; 5 days): 110%
Cc1n[nH]c2ccc3nc(-c4ccc(C(=O)NCCN(C)C)cc4F)c4c(c3c12)CCCCC4 — GI50 (MV4-11; resazurin; 72 h): 88 nM
NCCC(=O)Nc1ccccc1/N=c1\cc(-c2ccc3oc(N)nc3c2)oc2ccccc12 — inhibition (MDA-MB-468; CCK-8; 1 µM): 59.8%
O=C(NO)c1ccc(CC(=O)N(CCO)c2ccccc2)cc1 — viability (HBL1; ATP luminescence; 1 µM; 5 days): 107%
Cc1n[nH]c2ccc3nc(-c4ccc(C(=O)N(C)CCN(C)C)nc4)c4c(c3c12)CCCCC4 — GI50 (MV4-11; resazurin; 72 h): 1100 nM
CC(c1ccccc1)n1nc(-c2ccc(CO)o2)c2ccccc21 (stereo not drawn) — inhibition (RBE; ATP luminescence; 46 µM; 72 h): 76%
NCCC(=O)Nc1ccccc1/N=c1\cc(-c2ccc3c(c2)OCO3)oc2ccccc12 — inhibition (MDA-MB-468; CCK-8; 1 µM): 19.2%
C[C@H](Nc1ccc2c(c1)OCCn1cc(N3C(=O)OC[C@H]3C(F)F)nc1-2)C(N)=O — EC50 (MFE-280; ATP luminescence; 5 days): 42.1 nM
CCN(Cc1cccc(C)c1)c1ccc(CO)c(Cl)c1 — inhibition (RBE; ATP luminescence; 46 µM; 72 h): 85%
CCNc1nc2ccc(-c3c/c(=N\c4ccccc4NC(=O)CCN)c4ccccc4o3)cc2o1 — inhibition (MDA-MB-468; CCK-8; 1 µM): 31.4%
CN(C)CCNC(=O)c1ccc(-c2nc3ccc4[nH]ncc4c3c3c2CCCCC3)cc1 — GI50 (MV4-11; resazurin; 72 h): 25 nM
CCOC(=O)c1ccc(-c2nn(Cc3ccccc3)c3ccccc23)o1 — inhibition (RBE; ATP luminescence; 46 µM; 72 h): 35%
O=C(Nc1ccc(Cl)cc1)C1CCCN(C(=O)c2cc(C(F)(F)F)cc(C(F)(F)F)c2)C1 (racemic) — viability (HBL1; ATP luminescence; 0.5 µM; 5 days): 98.8%
OCCc1ccc(-c2nn(Cc3ccccc3)c3ccccc23)o1 — inhibition (RBE; ATP luminescence; 46 µM; 72 h): 21%
CN(C)CCNC(=O)c1ccc(-c2nc3ccc4[nH]ncc4c3c3c2CC(F)(F)CC3)cc1 — GI50 (MV4-11; resazurin; 72 h): 112 nM
OCc1ccc(-c2nn(Cc3ccccn3)c3ccccc23)o1 — inhibition (RBE; ATP luminescence; 46 µM; 72 h): 70%
Nc1nc2ccc(-c3c/c(=N\c4ccccc4NC(=O)C4CCNC4)c4ccccc4o3)cc2o1 (stereo not drawn) — inhibition (MDA-MB-468; CCK-8; 1 µM): 55.6%
COc1cnccc1Cn1nc(-c2ccc(CO)o2)c2ccccc21 — inhibition (RBE; ATP luminescence; 46 µM; 72 h): 85%
CN(C)CCNC(=O)c1ccc(-c2nc3ccc4[nH]ncc4c3c3c2CCCC3)c(F)c1 — GI50 (MV4-11; resazurin; 72 h): 127 nM
OCc1ccc(N(Cc2ccc(F)cc2)Cc2ccc(F)cc2)cc1Cl — inhibition (RBE; ATP luminescence; 46 µM; 72 h): 78%
CC(=O)OC[C@H]1O[C@@H](n2cnc(N)nc2=O)[C@H](OC(C)=O)[C@@H]1OC(C)=O — viability (HBL1; ATP luminescence; 0.5 µM; 5 days): 111%
